Measurements: article PMC8945396 (ACS Nano, 2022)

Experiments:
[1] = tested on: soybean leaf epidermal and palisade mesophyll cells; assay: Translocation of TAMRA-labeled CPPs after spraying; type: in vivo, Glycine max; conditions: cv. Enrei; 30, 90, 150 min post spraying; CLSM, 6 ROIs
[2] = tested on: transgenic tomato leaf cells overexpressing GFP; assay: Transfection of Cy3-labeled pBI221/CPP complexes after spraying; type: in vivo, Solanum lycopersicum; conditions: as Cy3-labeled pBI221/CPP complex, N/P ratio = 2.0; 2 h post spraying; n = 15 ROIs
[3] = tested on: epidermal cells of tomato leaves; assay: Translocation of TAMRA-labeled CPPs after spraying; type: in vivo, Solanum lycopersicum; conditions: compared among BP100, dR9, KH9, KAibA; 30, 90, 150 min; 10 ROIs
Procedure, shortened: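 Tomato (cv. Micro-Tom) grown in soil with vermiculite at 25 °C, 16/8 h light/dark, 80 μmol photons m–2 s–1, 50% RH for 5–8 weeks; plants with 5–6 expanded leaves. Leaves were water-washed and dried 3–4 h, then sprayed with TAMRA-labeled peptides and lidded. Before imaging, leaves were rinsed 5 × 1 mL water. TAMRA fluorescence intensity was read by confocal microscopy, ex/em 555/580 nm.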

[4] = tested on: Arabidopsis thaliana leaf upper epidermal and palisade mesophyll cells; assay: Cell penetration and translocation of TAMRA-labeled CPPs after spraying; type: in vivo; conditions: 0.1 μg/mL sprayed; 30, 90, 150 min post spraying; CLSM, n = 8 ROIs

Question: With (Lys(Aib)Ala)5 [TAMRA-labeled KAibA] as the substance, how does the “translocation efficiency into the palisade mesophyll of soybean leaves” value [1] read?
Answer: higher translocation efficiency into the palisade mesophyll than the other CPPs

Question: For “KHKHKHKHKHKHKHKHKHKKLFKKILKYL [KH9-BP100]”, which “transfection efficiency of plasmid DNA molecules after spraying” value [2] is on record?
Answer: higher transfection efficiency

Question: d-(RRRRRRRRR) [TAMRA-labeled dR9] was tested. Which “translocation efficiency in epidermal cells of tomato leaves” value [3] did it give?
Answer: greatest translocation efficiency

Question: What about the “penetration efficiency into the palisade mesophyll” value [4] of the same substance?
Answer: higher penetration efficiency into the palisade mesophyll than the other CPPs
